# Test results as given in ChEMBL document CHEMBL4828720, “Macrocyclic Immunoproteasome Inhibitors as a Potential Therapy for Alzheimer's Disease” (J Med Chem, 2021).
# Activity calls are given as the source filed them. No cut-off for these calls is given here.
# What was measured:
# [1] = target: T1, Proteasome subunit beta type-9 (Homo sapiens, UniProt P28065); assay: Inhibition of human 20S proteasome LMP2 using Ac-PAL-AMC as fluorogenic substrate measured every minute for 1 hr by fluorescence assay
# T1 sequence (P28065 whole entry): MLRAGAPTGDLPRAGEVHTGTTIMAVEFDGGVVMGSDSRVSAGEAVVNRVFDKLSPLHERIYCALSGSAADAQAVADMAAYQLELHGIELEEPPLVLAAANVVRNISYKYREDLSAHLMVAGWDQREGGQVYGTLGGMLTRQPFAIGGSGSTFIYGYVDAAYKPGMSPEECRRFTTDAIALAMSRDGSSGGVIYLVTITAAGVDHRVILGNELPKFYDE
# Outline: (§1)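 Preincubated 1 h with inhibitor at 3-10,000 nM (8 concentrations). Substrates at 100 μM: Ac-PAL-AMC (LMP2), Ac-nLPnLD-AMC (Y), Ac-ANW-AMC (LMP7). Ac-WLA-AMC (X) at 20 μM. AMC fluorescence (360/460 nm) read each minute for 1 h; 3 replicates.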
# [2] = Inhibition of human 20S proteasome Y using Ac-nLPnLD-AMC as fluorogenic substrate measured every minute for 1 hr by fluorescence assay; outline: as §1
# [3] = target: T2, Proteasome subunit beta type-8 (Homo sapiens, UniProt P28062); assay: Inhibition of human 20S proteasome LMP7 using Ac-ANW-AMC as fluorogenic substrate measured every minute for 1 hr by fluorescence assay
# T2 sequence (P28062 whole entry): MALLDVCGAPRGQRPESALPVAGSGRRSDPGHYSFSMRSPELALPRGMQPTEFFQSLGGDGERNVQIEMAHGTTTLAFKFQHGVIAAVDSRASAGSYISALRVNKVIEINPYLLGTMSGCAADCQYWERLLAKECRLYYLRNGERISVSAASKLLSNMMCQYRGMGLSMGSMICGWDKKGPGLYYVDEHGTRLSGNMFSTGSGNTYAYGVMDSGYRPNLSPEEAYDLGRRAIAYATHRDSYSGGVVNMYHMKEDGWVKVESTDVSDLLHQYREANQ
# Outline: as §1, with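 “Purified human 20S constitutive or immunoproteasome, 50 ng in 20 mM Tris-HCl, 0.5 mM EDTA, 0.035% SDS, pH 8.0. Preincubated” for “Preincubated”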
# [4] = Inhibition of human 20S proteasome X using Ac-WLA-AMC as fluorogenic substrate measured every minute for 1 hr by fluorescence assay
# Outline: as §1, with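 “Purified human 20S constitutive or immunoproteasome, 50 ng in 20 mM Tris-HCl, 0.5 mM EDTA, 0.035% SDS, pH 8.0. Preincubated” for “Preincubated”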
# [5] = target: T1, Proteasome subunit beta type-9; assay: Inhibition of human 20S proteasome LMP2 activity in human RPMI-8226 cells using Ac-PAL-AMC as fluorogenic substrate incubated for 72 hrs by fluorescence assay; format: cell-based
# [6] = target: T1, Proteasome subunit beta type-9; assay: Inhibition of human 20S proteasome LMP2 activity in human RPMI-8226 cells overexpressing ABCB1 using Ac-PAL-AMC as fluorogenic substrate incubated for 72 hrs by fluorescence assay; format: cell-based
# Homo sapiens = organism: Homo sapiens; assay: Selectivity index, ratio of IC50 for inhibition of human 20S proteasome LMP2 activity in human RPMI-8226 cells overexpressing ABCB1 to IC50 for inhibition of human 20S proteasome LMP2 activity in human RPMI-8226 cells; format: cell-based
# Outline: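 Carfilzomib-resistant RPMI 8226/ABCB1 line, kept drug-free for two weeks, alongside parental RPMI 8226. Cells exposed to varying inhibitor concentrations for 72 h, n=3 per concentration. Lysates (5 μg protein, pH 8.0 Tris/EDTA/0.035% SDS buffer) read with 100 μM Ac-PAL-AMC at ex 360/em 460 nm every minute for 1 h. IC50 from curve fitting, mean ± SD.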
# [7] = target: T3, Proteasome subunit beta type-9 (Homo sapiens) (UniProt P28065); assay: Inhibition of human 20S proteasome LMP2 activity in human NCI/ADR-RES cells overexpressing ABCB1 using Ac-PAL-AMC as fluorogenic substrate incubated for 72 hrs in presence and absence of verapamil by fluorescence assay; format: cell-based
# T3 sequence (whole entry): T1 sequence (P28065 whole entry)
# [8] = Drug concentration in ICR mouse brain at 10 mg/kg, iv after 1 hr by LC-MS/MS analysis; format: ADME, organism-based; details: in vivo
# Outline: (§2)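 ICR mice received a single intravenous dose of 10 mg/kg. Brain homogenates taken at 1 h post-dose were assayed for compound level and for LMP2 activity.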
# [9] = target: T4, Proteasome subunit beta type-9 (Mus musculus) (UniProt P28076); assay: Inhibition of LMP2 in ICR mouse brain homogenate at 10 mg/kg, iv after 1 hr; format: organism-based; outline: as §2
# T4 sequence (whole entry): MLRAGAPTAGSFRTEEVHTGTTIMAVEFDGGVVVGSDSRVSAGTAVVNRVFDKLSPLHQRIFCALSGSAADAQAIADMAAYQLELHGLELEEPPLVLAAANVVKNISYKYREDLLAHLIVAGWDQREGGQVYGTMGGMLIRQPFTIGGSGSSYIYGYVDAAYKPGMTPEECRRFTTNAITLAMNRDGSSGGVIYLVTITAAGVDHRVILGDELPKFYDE
# Mus musculus [10] = assay: Cognitive enhancing effect in Tg2576 mouse assessed as shorter distances travelled before reaching the escape platform at 10 mg/kg, iv administered twice weekly and measured after 5 days by Morris water maze test; format: functional, organism-based; details: time 5.0 day
# Outline: (§3)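 Tg2576 mice, 9 months old, given 10 mg/kg twice weekly for 3 weeks. Morris water maze in 25 ± 1 °C water, platform hidden 1-1.5 cm below surface. Three 60-s trials a day from randomized start points for 5 days. Swim paths tracked from an overhead camera. Single probe trial on day 6 scored as time in target quadrant. n=5 treated, n=12 control on days 4-5; Student's t-test.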
# Mus musculus [11] = assay: Cognitive enhancing effect in Tg2576 mouse assessed as improvement in spatial learning and memory by measuring increase in time spent in target quadrant at 10 mg/kg, iv administered twice weekly and measured after 6 days during probe trial by Morris water maze test; format: functional, organism-based; details: time 6.0 day; outline: as §3
# [12] = Effect on RPE structural integrity in ICR mouse by immunostaining based confocal microscopic analysis; format: ADME
# Outline: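 RPE collected after behavioral testing from treated Tg2576 mice and from age-matched non-transgenic ICR mice. Eyecups dissected in ice-cold PBS and retina removed. Tissue permeabilized with 0.2% Triton X-100 for 15 min, blocked with 3% BSA, then anti-β-catenin (1:100) overnight at 4 °C. Alexa 555 secondary 2 h, imaged by confocal microscopy.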
# [13] = Toxicity in ICR mouse; details: in vivo
# [14] = target: Proteasome subunit beta type-9 (Mus musculus) (UniProt P28076); assay: Inhibition of LMP2 in mouse BV-2 cells
# [15] = target: Proteasome subunit beta type-9 (Mus musculus) (UniProt P28076); assay: Inhibition of LMP2 in mouse BV-2 cells assessed as reduction in LPS-stimulated IL-1alpha release by ELISA
# [16] = system: Proteasome subunit beta type-9 (Canis lupus familiaris); assay: Inhibition of canine 20S proteasome LMP2 activity in MDCK-II cells using Ac-PAL-AMC as fluorogenic substrate by fluorescence assay
compound,measurement,setting,value
C[C@]1(C(=O)[C@H](Cc2ccccc2)NC(=O)[C@@H]2Cc3ccc(cc3)OCCCCCCCC(=O)N3CCC[C@H]3C(=O)N2)CO1,IC50,[1],0.184 µM
same,IC50,[2],8.38 µM
same,IC50,[3],0.399 µM
same,IC50,[4],4.64 µM
same,IC50,[5],0.0327 µM
same,IC50,[6],0.106 µM
same,Ratio IC50,Homo sapiens,3.3
same,inhibition,[7],Active
same,Ct,[8],3.5 pmol/g
same,inhibition,[9],inactive
same,Activity,Mus musculus [10],Active
same,Activity,Mus musculus [11],Active
same,Activity,[12],Non-Toxic
same,Activity,[13],Non-Toxic
same,inhibition,[14],Active
same,inhibition,[15],Active
same,inhibition,[16],Active
